According to ChEMBL document CHEMBL4138152, “Exploring the tetrahydroisoquinoline thiohydantoin scaffold blockade the androgen receptor as potent anti-prostate cancer agents” (Eur J Med Chem, 2018):
Active and inactive are the calls of the source. No cut-off for these calls is given here.

What was measured:
LNCaP = experiment: Antiproliferative activity against human LNCAP cells after 3 days by MTT assay; assay type: functional, cell-based; conditions: 72 h
Procedure, shortened: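 LNCaP cells kept in RPMI-1640 with 10% FBS, 37 °C, 5% CO2. Seeded at 10,000 cells/well and left 24 h. Serial dilutions of compound or DMSO added, then 3 d incubation. MTT (5 mg/mL) added for 4 h, crystals dissolved in DMSO, absorbance read at 492 nm. Triplicate or more; IC50 reported as mean.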

DU-145 = experiment: Antiproliferative activity against human DU145 cells after 3 days by MTT assay; assay type: functional, cell-based; conditions: DU-145, 72 h
Procedure, shortened: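 DU145 cells kept in RPMI-1640 with 10% FBS, 37 °C, 5% CO2. Seeded at 7,000 cells/well and left 24 h. Serial dilutions of compound or DMSO added, then 3 d incubation. MTT (5 mg/mL) added for 4 h, formazan dissolved in DMSO, absorbance read at 492 nm. Triplicate or more; IC50 reported as mean.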

[1] = target: T1, Androgen receptor (Homo sapiens) (UniProt P10275); conditions: at 10 µM
T1 sequence (whole entry): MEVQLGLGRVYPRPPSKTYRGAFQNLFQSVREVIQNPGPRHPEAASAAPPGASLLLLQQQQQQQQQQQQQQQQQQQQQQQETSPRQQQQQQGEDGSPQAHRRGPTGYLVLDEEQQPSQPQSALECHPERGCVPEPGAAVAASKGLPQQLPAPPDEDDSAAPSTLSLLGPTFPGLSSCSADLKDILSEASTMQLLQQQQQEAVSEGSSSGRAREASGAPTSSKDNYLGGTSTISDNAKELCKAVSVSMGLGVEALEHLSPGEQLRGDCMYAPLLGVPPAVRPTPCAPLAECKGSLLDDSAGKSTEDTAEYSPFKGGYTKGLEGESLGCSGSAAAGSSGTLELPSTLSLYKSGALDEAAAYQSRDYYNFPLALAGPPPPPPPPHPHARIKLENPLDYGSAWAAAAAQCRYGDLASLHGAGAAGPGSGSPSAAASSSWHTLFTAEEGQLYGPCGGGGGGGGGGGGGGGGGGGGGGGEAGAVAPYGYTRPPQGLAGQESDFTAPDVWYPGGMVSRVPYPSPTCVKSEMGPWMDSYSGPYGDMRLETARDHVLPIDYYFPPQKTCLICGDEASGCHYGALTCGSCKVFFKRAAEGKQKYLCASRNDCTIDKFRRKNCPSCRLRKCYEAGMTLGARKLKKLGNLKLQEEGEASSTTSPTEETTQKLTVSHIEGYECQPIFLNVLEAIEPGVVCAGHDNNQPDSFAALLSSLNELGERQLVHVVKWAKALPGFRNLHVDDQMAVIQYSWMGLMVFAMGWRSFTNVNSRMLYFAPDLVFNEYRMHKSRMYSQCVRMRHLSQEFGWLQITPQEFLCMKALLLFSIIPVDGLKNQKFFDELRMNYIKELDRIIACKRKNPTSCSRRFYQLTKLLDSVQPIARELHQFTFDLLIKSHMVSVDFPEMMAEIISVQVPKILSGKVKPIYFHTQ

[2] = Tmax in rat administered via gavage by HPLC-MS/MS method; assay type: ADME, organism-based; conditions: in vivo, po
Procedure, shortened: (§1)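 Rats 180–220 g, n = 3 per group; compound dissolved in water, single gavage dose of 5.0 mg/kg. Plasma quantified by HPLC-MS/MS. Parameters derived from mean plasma concentration by noncompartmental analysis.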

[3] = AUC (0 to t) in rat administered via gavage by HPLC-MS/MS method; assay type: ADME, organism-based; conditions: in vivo, po; procedure, shortened: as §1
[4] = Cmax in rat administered via gavage by HPLC-MS/MS method; assay type: ADME, organism-based; conditions: in vivo, po; procedure, shortened: as §1
[5] = Clearance in rat administered via gavage by HPLC-MS/MS method; assay type: ADME, organism-based; conditions: in vivo, po; procedure, shortened: as §1
[6] = Elimination half life in rat administered via gavage by HPLC-MS/MS method; assay type: ADME, organism-based; conditions: in vivo, po, read-out: beta t1/2 (converted); procedure, shortened: as §1
Androgen receptor = target: T2, Androgen receptor (Homo sapiens, UniProt P10275); assay type: cell-based
T2 sequence (P10275 whole entry): T1 sequence (whole entry)

[7] = target: T1, Androgen receptor (Homo sapiens); conditions: at 10 µM; remark: listed apart in the source

Row | Structure (SMILES) | IC50 (LNCaP) [µM] | IC50 (DU-145) [µM] | inhibition [1] | Tmax [2] [h] | AUC(0-t) [3] [ng·h/mL] | Cmax [4] [ng/mL] | CL/F [5] [mL/min/kg] | half-life [6] [min] | IC50 (Androgen receptor) [µM] | inhibition [7]
1 | CCCOc1ccc2c(c1)CN1C(=S)N(c3ccc(C#N)c(C(F)(F)F)c3)C(=O)C1C2 (stereo unspecified) | 11.6 | 62.3 | 54% |  |  |  |  |  |  | 
2 | N#Cc1ccc(N2C(=O)C3Cc4ccc(N)cc4CN3C2=S)cc1C(F)(F)F (stereo unspecified) | 18.9 | 89.7 | 37.8% |  |  |  |  |  |  | 
3 | CC(C)(C)C(=O)Nc1ccc2c(c1)CN1C(=S)N(c3ccc(C#N)c(C(F)(F)F)c3)C(=O)C1C2 (stereo unspecified) | 21.2 | 83.2 | inactive |  |  |  |  |  |  | 
4 | N#Cc1ccc(N2C(=O)C3Cc4ccccc4CN3C2=S)cc1F (stereo unspecified) | 70.3 | 37.1 | inactive |  |  |  |  |  |  | 
5 | N#Cc1ccc(N2C(=O)C3Cc4cc(Cl)c(O)c(Cl)c4CN3C2=S)cc1C(F)(F)F (stereo unspecified) | 14 | 17.1 | 36% |  |  |  |  |  |  | 
6 | COc1c(Br)cc2c(c1Br)CN1C(=S)N(c3ccc(C#N)c(C(F)(F)F)c3)C(=O)C1C2 (stereo unspecified) | 19.1 | 33.8 | 4.6% |  |  |  |  |  |  | 
7 | CC(C)Oc1ccc2c(c1)CN1C(=S)N(c3ccc(C#N)c(C(F)(F)F)c3)C(=O)C1C2 (stereo unspecified) | 8.6 | 91.6 | 45.4% |  |  |  |  |  |  | 
8 | CCOC(=O)CCCOc1c(Br)cc2c(c1Br)CN1C(=S)N(c3ccc(C#N)c(C(F)(F)F)c3)C(=O)C1C2 (stereo unspecified) | 6.3 | 21.9 | inactive |  |  |  |  |  |  | 
9 | N#Cc1ccc(N2C(=O)C3Cc4ccccc4CN3C2=S)cc1C(F)(F)F (stereo unspecified) | 31.1 | > 200 | 89% | 2 | 3860 | 387 | 20.5 | 308 |  | 
10 | CCOC(=O)Nc1cc2c(cc1F)CC1C(=O)N(c3ccc(C#N)c(C(F)(F)F)c3)C(=S)N1C2 (stereo unspecified) | 13.4 | > 200 | 85.1% | 4 | 30000 | 2290 | 2.43 | 1480 | 7.39 | Active
11 | CCOC(=O)CCCOc1ccc2c(c1)CN1C(=S)N(c3ccc(C#N)c(C(F)(F)F)c3)C(=O)C1C2 (stereo unspecified) | 18.8 | 15.4 | 43.9% |  |  |  |  |  |  | 
12 | N#Cc1ccc(N2C(=O)C3Cc4cc(Br)c(O)c(Br)c4CN3C2=S)cc1C(F)(F)F (stereo unspecified) | 11.1 | 11.4 | 6.1% |  |  |  |  |  |  | 
13 | N#Cc1ccc(N2C(=O)C3Cc4ccc([N+](=O)[O-])cc4CN3C2=S)cc1C(F)(F)F (stereo unspecified) | 43 | > 200 | 59.8% |  |  |  |  |  |  | 
14 | N#Cc1ccc(N2C(=O)C3Cc4cc([N+](=O)[O-])ccc4CN3C2=S)cc1C(F)(F)F (stereo unspecified) | 56.4 | > 200 | inactive |  |  |  |  |  |  | 
15 | CNC(=O)c1cc2c(cc1F)CC1C(=O)N(c3ccc(C#N)c(F)c3)C(=S)N1C2 (stereo unspecified) | 116 | 85.4 | 26.7% |  |  |  |  |  |  | 
16 | CS(=O)(=O)Nc1ccc2c(c1)CN1C(=S)N(c3ccc(C#N)c(C(F)(F)F)c3)C(=O)C1C2 (stereo unspecified) | 31.1 | > 200 | 13.6% |  |  |  |  |  |  | 

Row | Structure (SMILES) | IC50 (LNCaP) [µM] | IC50 (DU-145) [µM] | inhibition [1] | Tmax [2] [h] | AUC(0-t) [3] [ng·h/mL] | Cmax [4] [ng/mL] | CL/F [5] [mL/min/kg] | half-life [6] [min] | IC50 (Androgen receptor) [µM] | inhibition [7]
17 | CCC(=O)Nc1ccc2c(c1)CN1C(=S)N(c3ccc(C#N)c(C(F)(F)F)c3)C(=O)C1C2 (stereo unspecified) | 19.5 | > 200 | 4.5% |  |  |  |  |  |  | 
18 | N#Cc1ccc(N2C(=O)C3Cc4ccccc4N3C2=S)cc1C(F)(F)F (stereo unspecified) | 15.3 |  |  | 2 | 2860 | 452 | 26.5 | 622 | 18.7 | 
19 | CCCCS(=O)(=O)Nc1ccc2c(c1)CN1C(=S)N(c3ccc(C#N)c(C(F)(F)F)c3)C(=O)C1C2 (stereo unspecified) | 3.12 | > 200 | 29.5% |  |  |  |  |  |  | 
20 | CNC(=O)c1cc2c(cc1F)CC1C(=O)N(c3ccc(C#N)c(C(F)(F)F)c3)C(=S)N1C2 (stereo unspecified) | 28.1 | > 200 | 47.1% |  |  |  |  |  |  | 
21 | N#Cc1ccc(N2C(=O)C3Cc4cc(I)c(O)c(I)c4CN3C2=S)cc1C(F)(F)F (stereo unspecified) | 16.3 | 22.1 | 27.3% |  |  |  |  |  |  | 
22 | COc1ccc2c(c1)CN1C(=S)N(c3ccc(C#N)c(C(F)(F)F)c3)C(=O)C1C2 (stereo unspecified) | 100 | 60.4 | inactive |  |  |  |  |  |  | 
23 | CCCC(=O)Nc1ccc2c(c1)CN1C(=S)N(c3ccc(C#N)c(C(F)(F)F)c3)C(=O)C1C2 (stereo unspecified) | 10.8 | > 200 | 45.5% |  |  |  |  |  |  | 
24 | N#Cc1ccc(N2C(=O)C3Cc4ccc(OC5CCCCC5)cc4CN3C2=S)cc1C(F)(F)F (stereo unspecified) | 8.5 | 98.1 | 61.6% |  |  |  |  |  |  | 
25 | CC(C)COc1ccc2c(c1)CN1C(=S)N(c3ccc(C#N)c(C(F)(F)F)c3)C(=O)C1C2 (stereo unspecified) | 10.6 | 52.6 | 61.5% |  |  |  |  |  |  | 
26 | CCOc1ccc2c(c1)CN1C(=S)N(c3ccc(C#N)c(C(F)(F)F)c3)C(=O)C1C2 (stereo unspecified) | 22.6 | 40.9 | 47.1% |  |  |  |  |  |  | 
27 | CC(=O)Nc1ccc2c(c1)CN1C(=S)N(c3ccc(C#N)c(C(F)(F)F)c3)C(=O)C1C2 (stereo unspecified) | 83.8 | > 200 | 25% |  |  |  |  |  |  | 
28 | CNC(=O)c1ccc(N2C(=S)N(c3ccc(C#N)c(C(F)(F)F)c3)C(=O)C2(C)C)cc1F [ENZALUTAMIDE] | 12.5 | 46.1 |  |  |  |  |  |  |  | 
29 | CC12Cc3ccccc3CN1C(=S)N(c1ccc(C#N)c(C(F)(F)F)c1)C2=O (stereo unspecified) | 65.3 | > 200 | 26.2% |  |  |  |  |  |  | 
30 | CCOC(=O)Nc1ccc2c(c1)CN1C(=S)N(c3ccc(C#N)c(C(F)(F)F)c3)C(=O)C1C2 (stereo unspecified) | 6.3 | 90.1 | 45.4% | 2 | 7030 | 641 | 9.5 | 2060 |  | 
31 | N#Cc1ccc(N2C(=O)C3Cc4cc(N)ccc4CN3C2=S)cc1C(F)(F)F (stereo unspecified) | 73 | > 200 | 14.2% |  |  |  |  |  |  | 
32 | N#Cc1ccc(N2C(=O)C3Cc4ccc(O)cc4CN3C2=S)cc1C(F)(F)F (stereo unspecified) | 50.7 | > 200 | 85.7% |  |  |  |  |  |  | 
